Compound activity: PubChem, several laboratories
M1 ag: M1 muscarinic receptor agonists, primary screen, CHO-M1 cells, Fluo-4 calcium, agonist mode; Fluo-4 calcium fluorescence; hits give high values; B-score at 10 µM; hit rate 3% among 64,000; AID 626, 2007;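 active means fluorescence rise, raw or as B-score row- and column-corrected plate score, outside the 99.7% band of its plate's samples, either direction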
SF1 activator: activators of human SF-1, primary screen, cell-based, CHO-K1, Gal4-SF-1 LBD, luciferase luminescence; CHO-K1 Gal4-SF-1 LBD luciferase reporter; % increase over DMSO SF-1-specific signal; activation, % at 10 µM; Steroidogenic factor 1 (Homo sapiens), Q13285; hit rate 1.9% among 65,000;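 active means activation above the mean activation of all tested compounds plus 3 SD, cut at about 50% in these data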
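Test system: transient Gal4-SF-1 LBD reporter, CHO-K1; Amount: 4,000 CHO-K1 cells per well; Doses: 10 µM only; Timing: compound exposure 20 h at 37 °C; Signal: luciferase light emission; Read-out basis: percent activation relative to DMSO median and mock-transfected background; Control set: DMSO negative control and −SF1 background wells; Replicates: one test per compound.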
RORA act: activators of orphan receptor RORA, primary screen, cell-based, luminescence; Nuclear receptor ROR-alpha (Homo sapiens), P35398; CHO-K1 Gal4-RORA LBD luciferase reporter; percent increase over mock-subtracted basal signal; activation, % at 10 µM; hit rate 1.5% among 65,000; AID 560, 2006;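 active means activation above the mean of all tested compounds plus 3 SD, cut at about 49% in these data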
Target sequence (P35398 whole entry, looked up, the tested form may be a part): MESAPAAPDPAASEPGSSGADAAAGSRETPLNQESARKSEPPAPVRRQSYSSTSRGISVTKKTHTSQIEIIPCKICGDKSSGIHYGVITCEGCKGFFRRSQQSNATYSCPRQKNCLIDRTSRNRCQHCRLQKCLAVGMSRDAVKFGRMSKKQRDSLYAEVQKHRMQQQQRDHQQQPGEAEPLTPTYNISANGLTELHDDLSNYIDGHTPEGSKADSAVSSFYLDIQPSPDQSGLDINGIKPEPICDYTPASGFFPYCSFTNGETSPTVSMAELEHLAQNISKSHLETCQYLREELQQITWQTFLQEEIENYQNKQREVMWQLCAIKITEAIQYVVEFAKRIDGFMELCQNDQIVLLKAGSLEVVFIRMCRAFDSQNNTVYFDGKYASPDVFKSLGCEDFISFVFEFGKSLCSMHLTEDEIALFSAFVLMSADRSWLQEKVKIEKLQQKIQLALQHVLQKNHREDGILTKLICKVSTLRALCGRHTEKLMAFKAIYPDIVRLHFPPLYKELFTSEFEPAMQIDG
D1 mod: D1 CRE-luciferase signal change, two-sided – cell-based, HEK293 D1, dopamine EC30, D1 allosteric modulator project, primary screen; B-score at 10 µM; D(1A) dopamine receptor (Homo sapiens), P21728; hit rate 5.9% among 58,000; AID 641, 2007; dopamine EC30 potentiation; actives deviate in either direction;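 active means luminescence count or its row- and column-corrected plate score outside the 99.7% band of the plate's sample wells, on either side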
M1 antagonist: antagonists of rat M1 muscarinic receptor | Muscarinic acetylcholine receptor M1 (Rattus norvegicus), P08482 | CHO-M1 cells, Fluo-4 calcium, ACh EC80 antagonist mode; hits give low values | AID 628, 2007 | B-score at 10 µM | hit rate 3.4% among 64,000;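 active means calcium fluorescence response, raw or row-and-column corrected B-score, differing from the plate sample mean either way at a set confidence level, mostly lower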
Htt clearance: clearance of mutant huntingtin inclusions, primary screen, imaging, HeLa Exon1htt(103Q)mCFP, confocal imaging; aggregate imaging; zero = plate's median compound well; inhibition, % at 1.5 µM; hit rate 0.42% among 47,000; AID 853, 2007;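 active means inhibition of aggregate fluorescence above about 70%, also judged a hit by eye on the cell image, limit read from the data, passing the limit was not always enough; inconclusive means no rule stated for this call; inactive means not judged a hit on image review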;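 further: cells exposed to compound for three days before fixation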
Of the large screens only hits and unclear results are named; the others gave an inactive call. Most compounds without a hit are left out; they make up all but 11% or so of the library.

Cc1ccc2[nH]c(=O)c(CN(CCN3CCOCC3)C(=O)Nc3ccccc3F)cc2c1	none
CN(CC(=O)N1CCc2ccccc21)S(=O)(=O)c1cccs1	SF1 activator 55, RORA act 52 (no result: Htt clearance)
CCN1CCN(c2ncnc3c2cnn3-c2ccc(Cl)cc2)CC1	M1 antagonist -1.4 (no result: D1 mod, Htt clearance)
Cc1ccc(-c2nc3ccccn3c2NCc2ccc3c(c2)OCO3)cc1	none (no result: M1 ag, SF1 activator, RORA act, D1 mod, M1 antagonist)
CC(/C=C/c1ccc(O)cc1)=N/O	none (no result: M1 ag, SF1 activator, RORA act, D1 mod, M1 antagonist)
CC1CCCN(c2ncnc3c2cnn3-c2ccccc2)C1 (centres undefined)	D1 mod -7.6 (no result: Htt clearance)
c1ccc(-c2cc(N3CCCCC3)ncn2)cc1	SF1 activator 56 (no result: Htt clearance)
Cc1cc(C)c(C)c(OCCOCCN2CCOCC2)c1	none (no result: Htt clearance)
CCC(C)NC(=O)c1ccccc1NC(=O)CN1C(=O)c2ccccc2S1(=O)=O (centres undefined)	none (no result: Htt clearance)
CCN1CCN(c2ncnc3c2cnn3-c2ccccc2)CC1	SF1 activator 56
c1ccc(N2CCN(Cc3cn4cccnc4n3)CC2)cc1	none (no result: Htt clearance)
CCN(CC)c1ccc2cc(C(=O)Nc3ccc(-n4cnnn4)c(OC)c3)c(=O)oc2c1	M1 ag 20 (no result: Htt clearance)
CCOc1ccccc1C(=O)N1CCN(C(c2ccccc2)c2ccccc2)CC1	none (no result: M1 ag, SF1 activator, RORA act, D1 mod, M1 antagonist)
CC(=O)OC1C(OC(C)=O)N(C(C)=O)C(=O)N1C(C)=O (centres undefined)	M1 antagonist 1.9
c1ccc(-n2ncc3c(N4CCCCC4)ncnc32)cc1	D1 mod -6.9
Cc1ccc(N2C(=O)[C@@H]3Cc4ccccc4CN3C2=O)cc1	none (no result: Htt clearance)
c1ccc(-c2cc(N3CCCCCC3)n[nH]2)cc1	RORA act 70 (no result: M1 ag, M1 antagonist)
CCOC(=O)c1ccc(NC(=O)C2CC2)cc1	none (no result: Htt clearance)
COc1ccc(C2C(C#N)=C(N)OC(C(C)(C)C)=C2C#N)cc1OC (centres undefined)	none (no result: Htt clearance)
Cc1sc(NC(=O)c2ccco2)c(C(c2cccnc2)N2CCN(c3ccc(F)cc3)CC2)c1C (centres undefined)	D1 mod -3 (no result: Htt clearance)
O=C(OCn1nnc2ccccc2c1=O)c1ccc(S(=O)(=O)N2CCOCC2)cc1	none
O=C1OC(c2ccccc2)=C/C1=C/N1CCCCC1	RORA act 71 (no result: D1 mod)
Nc1nc(-c2ccccc2)cc(N2CCCCC2)n1	SF1 activator 75, Htt clearance inconclusive (no result: M1 ag, M1 antagonist)
N#Cc1ccccc1OCC(=O)Nc1c(C(=O)C2CC2)oc2ccccc12	none (no result: Htt clearance)
CN(C)c1ccc(-c2ccccc2)nn1	RORA act 56 (no result: D1 mod, Htt clearance)
OC(CN1C2=NCCN2c2ccccc21)c1ccc(Br)cc1 (centres undefined)	D1 mod -5
CC(OC(=O)CCCN1C(=O)c2ccccc2C1=O)C(=O)Nc1ncc(Cl)cc1Cl (centres undefined)	none (no result: Htt clearance)
CCCCCC(C)n1[nH]c(=O)cc1N (centres undefined)	none (no result: M1 ag, SF1 activator, RORA act, D1 mod, M1 antagonist)
CCc1cc(=O)oc2cc(OC(C)C(=O)O)c(Cl)cc12 (centres undefined)	D1 mod -4.2 (no result: M1 ag, M1 antagonist, Htt clearance)
CC1CC(C)CN(c2ncnc3c2cnn3-c2ccc(Cl)cc2)C1 (centres undefined)	SF1 activator 71, RORA act 54 (no result: Htt clearance)
COc1ccc(C(c2sc3ncnn3c2O)N2CC(C)OC(C)C2)cc1OC (centres undefined)	none (no result: D1 mod)
Cc1nc(-c2ccccc2)cc(N2CCCC2)n1	none (no result: Htt clearance)
O=C(Cc1ccc(Cl)cc1)Nc1cccc(-c2nnc(-c3ccco3)o2)c1	none (no result: D1 mod)
Cc1oc(-c2ccc3c(c2)OCCO3)cc1C(=O)O	D1 mod -6.2 (no result: Htt clearance)
O=C(O)CNS(=O)(=O)c1ccc(Br)s1	none (no result: Htt clearance)
CCN(CC)C(=O)C1CCCN(c2ncnc3c2cnn3-c2ccc(Cl)cc2)C1 (centres undefined)	D1 mod -3.6 (no result: Htt clearance)
c1ccc(-c2cnnc(N3CCCCC3)n2)cc1	RORA act 58
Cc1cc(C)c(Cn2c(=O)n(CCCC(=O)NCc3ccco3)c(=O)c3ccccc32)c(C)c1	none
